Source: ChEMBL document CHEMBL1148843, “High-throughput screening affords novel and selective trypanothione reductase inhibitors with anti-trypanosomal activity” (Bioorg Med Chem Lett, 2007)

How the values were obtained:
[1] = target: Trypanothione reductase (Trypanosoma brucei brucei, UniProt P39051); assay: Inhibition of TR by DTNB-coupled assay
How it was run: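 Trypanothione reductase in 40 mM potassium HEPES pH 7.4, 1 mM EDTA with 4.22 µM trypanothione disulfide, 70.3 µM DTNB, 2.81 mU/mL TR. Compounds added from DMSO stocks, tested over 1.91 ng/mL to 31.2 µg/mL. NADPH added to start the reaction, 135 µM in the added solution. Plates incubated 60 min at 30°C, absorbance read at 405 nm. IC50 values determined.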

[2] = target: T1, Glutathione reductase, mitochondrial (Homo sapiens, UniProt P00390); assay: Inhibition of human GR
T1 sequence (P00390 whole entry): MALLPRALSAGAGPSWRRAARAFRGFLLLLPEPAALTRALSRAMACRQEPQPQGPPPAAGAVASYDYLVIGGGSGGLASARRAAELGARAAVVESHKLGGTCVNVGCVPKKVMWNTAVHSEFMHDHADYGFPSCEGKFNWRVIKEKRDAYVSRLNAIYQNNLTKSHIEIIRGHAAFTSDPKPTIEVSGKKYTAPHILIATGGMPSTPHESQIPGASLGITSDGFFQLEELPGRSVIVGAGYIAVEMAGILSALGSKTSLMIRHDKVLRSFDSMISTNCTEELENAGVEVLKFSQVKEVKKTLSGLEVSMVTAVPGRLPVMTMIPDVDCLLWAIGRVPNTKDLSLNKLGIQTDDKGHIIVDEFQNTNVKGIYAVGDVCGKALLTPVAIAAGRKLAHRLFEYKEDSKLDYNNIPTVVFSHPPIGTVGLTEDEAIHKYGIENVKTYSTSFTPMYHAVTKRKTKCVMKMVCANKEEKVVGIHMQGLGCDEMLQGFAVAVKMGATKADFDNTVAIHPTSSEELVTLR

[3] = test system: Trypanosoma brucei; assay: Antiproliferative activity against Trypanosoma brucei; type: functional, organism-based
How it was run: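 Bloodstream T. b. brucei S427 seeded at 10^3 cells/ml in HMI9 medium, 0.5% DMSO, inhibitor 50 to 0.2 μM serially diluted from 10 mM DMSO stocks. Incubated 72 h, 37 °C, 5% CO2, humidified. Then 45 μM resazurin added, further 4 h, resorufin fluorescence read (ex 528, em 590 nm). Triplicates, three separate occasions; weighted means ± SEM.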

[4] = Selectivity for TR over human GR

Sequence of Trypanothione reductase (P39051 whole entry): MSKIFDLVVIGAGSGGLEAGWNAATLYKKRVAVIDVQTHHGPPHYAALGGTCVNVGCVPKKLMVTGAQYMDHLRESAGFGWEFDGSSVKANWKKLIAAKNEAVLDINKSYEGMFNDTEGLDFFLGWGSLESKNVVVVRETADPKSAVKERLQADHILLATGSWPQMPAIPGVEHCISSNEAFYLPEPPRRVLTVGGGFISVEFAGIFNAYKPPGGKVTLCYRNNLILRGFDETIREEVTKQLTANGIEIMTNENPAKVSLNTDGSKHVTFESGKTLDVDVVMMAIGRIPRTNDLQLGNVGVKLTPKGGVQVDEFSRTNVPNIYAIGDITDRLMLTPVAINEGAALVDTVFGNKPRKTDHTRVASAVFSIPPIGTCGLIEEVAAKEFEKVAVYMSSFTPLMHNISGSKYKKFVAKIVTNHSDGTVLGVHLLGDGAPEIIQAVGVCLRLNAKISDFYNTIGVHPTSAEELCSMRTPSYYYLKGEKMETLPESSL

| Structure (SMILES) | IC50 [1] | IC50 [2] | EC50 [3] | IC50 [3] | Ratio IC50 [4] |
| --- | --- | --- | --- | --- | --- |
| CCCCOC(=O)c1ccc(NCCC(=O)c2cccc([N+](=O)[O-])c2)cc1 | 2.4 µM | > 135 µM | 0.96 µM | – | – |
| CC(C)(C)c1cc(CN2CCCCCC2)cc(C(C)(C)C)c1O | 38.8 µM | > 155 µM | 3.3 µM | – | – |
| N=C(N)c1ccc(OCCCCCOc2ccc(C(=N)N)cc2)cc1 [PENTAMIDINE] | – | – | – | 0.0046 µM | – |
| CN(C)CCC(=O)c1cccc([N+](=O)[O-])c1 | 0.34 µM | 20.3 µM | 0.68 µM | – | 59 |
| CN(C)CCC(=O)c1ccc(Cl)c(Cl)c1 | 3.3 µM | 64.8 µM | 1 µM | – | 20 |
| CS(=O)(=O)c1ccc(C(=O)CCN2CCCCC2)cc1 | 7.8 µM | 105 µM | 0.95 µM | – | 13 |
| CC(C)c1cc(CN(C)C)cc(C(C)C)c1O | 11.8 µM | 79.3 µM | > 50 µM | – | 6.7 |
| CC(C)(C)c1cc(CNCCO)cc(C(C)(C)C)c1O | 2 µM | 24.9 µM | 3.01 µM | – | 13 |
| O=C(CCN1CCOCC1)c1ccc(Cl)cc1 | 148 µM | > 212 µM | 0.98 µM | – | – |
| O=C(CCNc1cccc(F)c1)c1cccc([N+](=O)[O-])c1 | 3.3 µM | > 173 µM | 0.82 µM | – | – |
| Cc1cccc(NCCC(=O)c2cccc([N+](=O)[O-])c2)c1C | 1.5 µM | 86.3 µM | 0.15 µM | – | 58 |
| CN(C)CCC(=O)c1ccc(S(C)(=O)=O)cc1 | 2.9 µM | 20.4 µM | 0.55 µM | – | 7 |
| CCc1ccc(NCCC(=O)c2ccc(Cl)c(Cl)c2)cc1 | 107 µM | > 157 µM | 1.65 µM | – | – |
| O=C(CCNc1ccccc1)c1cccc([N+](=O)[O-])c1 | 1.7 µM | 58 µM | 1.01 µM | – | 35 |
